Assay results published in ChEMBL document CHEMBL1158364, “Synthesis and pharmacological evaluation of 2(3H)-furanones and 2(3H)-pyrrolones, combining analgesic and anti-inflammatory properties with reduced gastrointestinal toxicity and lipid peroxidation” (Eur J Med Chem, 2009).

Tests used:
Rattus norvegicus [1] = assay: Gastrointestinal toxicity in albino rat assessed ulcer index at 60 mg/kg, po after 17 hrs; format: organism-based; set-up: dose 60 mg/kg, route oral; details: in vivo
Summary of the method: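 Fasted albino rats (150–200 g; food, not water, withheld 24 h), groups of six, dosed orally at 60 mg/kg; controls got 1% methyl cellulose suspension. Normal diet for 17 h, then sacrifice. Stomach opened along greater curvature, washed, mucosa scored under magnifying glass (0.5 redness to 3.0 for >5 ulcers); severity index = treated group mean score minus control mean.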

Gastric mucosa = assay: Inhibition of lipid peroxidation assessed as malondialdehyde level per mg of protein in gastric mucosa isolated from albino rat treated 60 mg/kg, po by UV spectrophotometry; format: functional
Summary of the method: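 After the ulcer scoring, gastric mucosa was scraped and homogenized in 1.8 mL ice-cold 1.15% KCl. Supernatant (1 mL) received 0.5 mL 30% TCA and 0.5 mL 0.8% TBA, then was heated 30 min at 80 °C. Tubes were chilled 10 min on ice and centrifuged 3000 rpm for 15 min before absorbance was read (TBARS/MDA, Ohkawa method).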

Rattus norvegicus [2] = assay: Antiinflammatory activity in Wistar rat assessed as inhibition of carrageenan-induced paw odema at 20 mg/kg, po pretreated 30 mins pre-carrageenan challenge measured after 3 hrs relative to control; format: functional
Summary of the method: (§1)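 Wistar rats of either sex, 180–200 g, six per group; vehicle 0.5% CMC given orally. […] in sterile 0.9% NaCl, 0.1 mL, injected sub-plantar into the right hind paw 30 min after dosing. Paw volume read by saline-displacement plethysmometer at 2 and 3 h. % inhibition = (Vc−Vt)/Vc × 100.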

Rattus norvegicus [3] = assay: Antiinflammatory activity in Wistar rat assessed as inhibition of carrageenan-induced paw odema at 20 mg/kg, po pretreated 30 mins pre-carrageenan challenge measured after 2 hrs relative to control; format: functional; summary of the method: as §1
Mus musculus [4] = assay: Peripheral analgesic activity in Swiss albino mouse assessed as inhibition of acetic acid-induced writhing response at 20 mg/kg, po pretreated 1 hr before acetic acid challenge; format: functional; set-up: scale not given: the % may be the effect or the level left
Summary of the method: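 Swiss albino mice of either sex, 25–30 g, housed singly and habituated 30 min in the test cage. Compounds given orally in 1% CMC; controls received 1% CMC. One hour after dosing, 0.10 mL 1% acetic acid was given i.p. Writhes were counted over 30 min and % protection derived versus control.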

Mus musculus [5] = assay: Central analgesic activity in Swiss albino mouse assessed as reaction time required to elicit thermal stimulus-induced hind paw licking at 20 mg/kg, po after 60 mins by Turner hotplate method; format: functional
Summary of the method: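 Swiss albino mice of either sex, 25–30 g, six per group. Compounds given orally in 1% CMC; controls received vehicle only. Hot plate held at 53 ± 0.5 °C. Reaction time is the interval from placement on the plate to hind-paw licking or jumping. Measured before dosing (0 min) and 1 h after oral dosing.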

| Compound | UI (Rattus norvegicus [1]) | Activity (Gastric mucosa) [nmol/mg protein] | inhibition in vivo at 20 mg/kg (Rattus norvegicus [2]) [%] | inhibition in vivo at 20 mg/kg (Rattus norvegicus [3]) [%] | Activity (Mus musculus [4]) [%] | Activity (Mus musculus [5]) [s] |
| --- | --- | --- | --- | --- | --- | --- |
| COc1ccc(/C=C2\C=C(c3ccc(Cl)cc3)OC2=O)cc1 | 0.5 | 0.545 | 32.3 | 4 |  |  |
| O=C1OC(c2ccc(Cl)cc2)=C/C1=C\c1ccc(Cl)cc1 | 0.2 | 0.403 | 69.1 | 40 | 44.57 | 12.67 |
| O=C1OC(c2ccc(Cl)cc2)=C/C1=C\c1ccccc1 | 0.9 | 0.522 | 36 | 18.9 |  |  |
| O=C1OC(c2ccc(Cl)cc2)=C/C1=C\c1ccc([N+](=O)[O-])cc1 | 0.4 | 0.549 | 36 | 4 |  |  |
| COc1ccc(/C=C2\C=C(c3ccc(Cl)cc3)OC2=O)cc1OC | 0.3 | 0.533 | 36 | 9.33 |  |  |
| COc1cc(/C=C2\C=C(c3ccc(Cl)cc3)N(Cc3ccccc3)C2=O)ccc1O | 0.5 | 0.558 | 42 | 36 |  |  |
| O=C1/C(=C/c2ccc(F)cc2)C=C(c2ccc(Cl)cc2)N1Cc1ccccc1 | 0.2 | 0.401 | 89.5 | 58.7 | 59.03 | 13.3 |
| O=C1OC(c2ccc(Cl)cc2)=C/C1=C\c1ccccc1Cl | 0.2 | 0.494 | 81.5 | 62.7 | 53.01 | 12.69 |
| O=C1OC(c2ccc(Cl)cc2)=C/C1=C\c1ccccc1[N+](=O)[O-] | 0.6 | 0.429 | 18.5 | 4 |  |  |
| O=C1OC(c2ccc(Cl)cc2)=C/C1=C\c1ccc(F)cc1 | 0.4 | 0.329 | 70.4 | 41.3 | 50.6 | 12.9 |
| COc1cc(/C=C2\C=C(c3ccc(Cl)cc3)OC2=O)ccc1OC(C)=O | 0.3 | 0.597 | 37 | 24 |  |  |
| O=C1OC(c2ccc(Cl)cc2)=C/C1=C\c1ccc(Cl)cc1Cl | 0.1 | 0.388 | 72.6 | 53.3 | 49.39 | 11.86 |
| O=C1/C(=C/c2ccc([N+](=O)[O-])cc2)C=C(c2ccc(Cl)cc2)N1Cc1ccccc1 | 0.4 | 0.403 | 19.8 | 12 |  |  |
| O=C1/C(=C/c2ccc(Cl)cc2)C=C(c2ccc(Cl)cc2)N1Cc1ccccc1 | 0.1 | 0.31 | 88.9 | 58.7 | 57.83 | 11.55 |
| O=C1/C(=C/c2ccccc2)C=C(c2ccc(Cl)cc2)N1Cc1ccccc1 | 0.6 | 0.605 | 37 | 24 |  |  |
| CC(C)Cc1ccc(C(C)C(=O)O)cc1 (configuration not stated) [IBUPROFEN] | 0.9 |  | 89.5 | 80.9 | 65.06 | 14.4 |
